For the assay, the system named is luciferase expression in M21+GL3 cells. The experiment in a line: Luciferase knockdown. The format is cell-based, human. Particulars: 25 nM, no transfection agent; 4 h serum free, then 2% serum to 96 h. In outline:
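M21+GL3 stable clone made by nucleoporation with pGL3-promoter plus pcDNA3.1/hygro (10:1), selected two weeks in 500 μg/ml hygromycin B. siRNA added 4 h at 37°C in serum-free OPTI-MEM, then serum added to 2% and incubated to 96 h total. Lipofectamine 2000-complexed siRNA served as positive control, its medium swapped to DMEM-H with 2% serum. Lysate luminescence read and normalized to total cellular protein.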

For the substance “AccGAAAGGucuuAccGGAdTsdTX2 (head to tail) [compound 14]”, the reduction in luciferase is on record as 70%.

(Values after article PMC3718025 (Bioconjugate chemistry, 2011).)
